Test results taken from ChEMBL document CHEMBL3124897, “A dynamic G-quadruplex region regulates the HIV-1 long terminal repeat promoter” (J Med Chem, 2013).
The source made the active and inactive calls. No cut-off for these calls is given here.

How the values were obtained:
[1] = test system: Human immunodeficiency virus 1; assay: Inhibition of wild-type HIV 1 HXB2 LTR DNA assessed as reduction in promoter activity after 24 hrs by GFP reporter assay in the presence of Tat
How it was run: (§1)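 HEK 293T cells (2×10^5) transfected with LTR-EGFP plasmid, with or without Tat. Ligand (1.5–6.0 µM) added 4 h after transfection, then incubated overnight. Mean EGFP fluorescence measured by flow cytometry, 30000 events, gated on GFP+ cells with viable morphology. n = 3, mean ± s.d., Student's t-test.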

[2] = test system: Human immunodeficiency virus 1; assay: Inhibition of wild-type HIV 1 HXB2 LTR DNA assessed as reduction in promoter activity after 24 hrs by GFP reporter assay in the absence of Tat; how it was run: as §1
[3] = test system: Human immunodeficiency virus 1; assay: Antiviral activity against wild type HIV 1 NL4-3 infected in human TZM-bl cells assessed as inhibition of viral replication at 3 to 6 uM after 48 hrs by luciferase reporter gene assay; format: functional, organism-based
How it was run: (§2)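 TZM-bl cells (HIV-1 LTR-luciferase reporter line), 2×10^4 per well, grown overnight. Ligand preincubated with medium and wild-type or Nef-defective NL4-3 virus for 4 h before infection. Virus stocks were made by transfecting HEK 293T with proviral genomes and amplified in MT2 cells. Luciferase read on lysates after 48 h at 37°C. Values relative to DMSO-only infected control, n = 3, ±SEM.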

[4] = test system: Human immunodeficiency virus 1; assay: Antiviral activity against Nef-deficient HIV 1 NL4-3 infected in human TZM-bl cells assessed as inhibition of viral replication at 3 to 6 uM after 48 hrs by luciferase reporter gene assay; format: functional, organism-based; how it was run: as §2
[5] = test system: Human immunodeficiency virus 1; assay: Binding affinity to HIV 1 HXB2 G-quadruplex LTR-2 DNA assessed as change in melting temperature at 16 uM after 24 hrs by circular dichroism spectropolarimeter analysis in the absence of K+
How it was run: (§3)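 Oligonucleotides at 4 µM final in 10 mM lithium cacodylate, pH 7.4, with or without 100 mM KCl. Annealed at 95 °C for 5 min, slowly cooled, measured after 24 h. Ligand added after annealing at 16 µM final. CD melting from 20–95 °C, 1 min equilibration per step. Tm taken from a van't Hoff two-state fit.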

[6] = test system: Human immunodeficiency virus; assay: Binding affinity to HIV 1 HXB2 G-quadruplex LTR-4 DNA assessed as change in melting temperature at 16 uM after 24 hrs by circular dichroism spectropolarimeter analysis in the presence of K+; how it was run: as §3
[7] = test system: Human immunodeficiency virus 1; assay: Binding affinity to HIV 1 HXB2 G-quadruplex LTR-2 DNA assessed as change in melting temperature at 16 uM after 24 hrs by circular dichroism spectropolarimeter analysis in the presence of K+; how it was run: as §3
[8] = test system: Human immunodeficiency virus 1; assay: Binding affinity to HIV 1 HXB2 G-quadruplex LTR-3 DNA assessed as change in melting temperature at 16 uM after 24 hrs by circular dichroism spectropolarimeter analysis in the presence of K+; how it was run: as §3
[9] = test system: Human immunodeficiency virus 1; assay: Binding affinity to HIV 1 HXB2 G-quadruplex LTR-3 DNA assessed as change in melting temperature at 16 uM after 24 hrs by circular dichroism spectropolarimeter analysis in the absence of K+; how it was run: as §3
[10] = test system: Human immunodeficiency virus 1; assay: Binding affinity to HIV 1 HXB2 G-quadruplex LTR-FL DNA assessed as change in melting temperature at 16 uM after 24 hrs by circular dichroism spectropolarimeter analysis in the presence of K+; how it was run: as §3
[11] = test system: Human immunodeficiency virus 1; assay: Binding affinity to HIV 1 HXB2 G-quadruplex FL-LTR DNA assessed as blocking at G-tracts (6 and 5) after 20 mins by Taq polymerase stop assay
How it was run: (§4)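 Primer was 5'-32P-labelled (72 nM) and annealed to full-length LTR template (36 nM) in 10 mM lithium cacodylate, pH 7.4. Template was incubated with ligand plus 100 mM KCl for 20 min at room temperature. Extension used Taq Gold polymerase (2 U) at 47°C for 30 min. Reactions were stopped by EtOH precipitation, run on a 12% denaturing gel and read by phosphorimaging as stop sites at G-tracts.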

[12] = test system: Human immunodeficiency virus 1; assay: Binding affinity to HIV 1 HXB2 G-quadruplex FL-LTR DNA assessed as blocking sites at G-tracts (4 to 2) after 20 mins by Taq polymerase stop assay; how it was run: as §4
[13] = test system: Human immunodeficiency virus 1; assay: Binding affinity to HIV 1 HXB2 G-tract mutant m3 FL-LTR assessed as formation of LTR-4 G-quadruplex by Taq polymerase stop assay
How it was run: (§5)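 Primer extension on wild-type or mutant full-length LTR templates in 100 mM K+ with 100 nM ligand. Labelled primer (72 nM) annealed to template (36 nM) in 10 mM lithium cacodylate, pH 7.4. Ligand/KCl incubation 20 min at room temperature, then Taq Gold extension at 47°C for 30 min. Products on 12% denaturing gel, phosphorimaging of stop sites.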

[14] = test system: Human immunodeficiency virus 1; assay: Inhibition of wild-type HIV 1 HXB2 LTR DNA assessed as reduction in promoter activity at 1.5 to 6 uM after 24 hrs by luciferase assay; set-up: scale not given: the % may be the effect or the level left
How it was run: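 HEK 293T cells (5.5×10^4 per well) co-transfected with LTR-driven firefly luciferase (pGL4.10Luc2/LTR) and TK-promoter Renilla luciferase (pGL4.74), 200 ng each. Treated with ligand at 1.5–6.0 µM. Firefly signal normalized to Renilla. n = 3, mean ± s.d., Student's t-test.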

[15] = test system: Human immunodeficiency virus 1; assay: Binding affinity to HIV 1 HXB2 G-tract mutant m5/m4 FL-LTR assessed as formation of LTR G-quadruplex by Taq polymerase stop assay; how it was run: as §5
[16] = test system: Human immunodeficiency virus 1; assay: Binding affinity to HIV 1 HXB2 G-tract mutant m3' FL-LTR assessed as effect on LTR G-quadruplex formation by Taq polymerase stop assay; how it was run: as §5
[17] = test system: Human immunodeficiency virus 1; assay: Inhibition of HIV 1 HXB2 G-tract mutant m5 LTR DNA assessed as reduction in promoter activity at 1.5 to 6 uM after 24 hrs by luciferase assay
How it was run: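 HEK 293T cells (5.5×10^4 per well) transfected with LTR-firefly luciferase vector plus HSV-TK Renilla control vector (200 ng each). Cells treated with ligand at 1.5–6.0 µM. Firefly signal normalized to Renilla and expressed relative to untreated control. n = 3, mean ± s.d., Student's t-test.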

[18] = test system: Human immunodeficiency virus 1; assay: Binding affinity to HIV 1 HXB2 G-tract mutant m6' FL-LTR assessed as formation of LTR-2 and LTR-3 G-quadruplex by Taq polymerase stop assay; how it was run: as §5
[19] = test system: Human immunodeficiency virus 1; assay: Inhibition of wild-type HIV 1 HXB2 LTR DNA assessed as reduction in promoter activity at 6 uM after 24 hrs by GFP reporter assay in the presence of Tat
How it was run: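 HEK 293T cells (2×10^5) transfected with pcLTR-EGFP, with Tat present. Ligand (1.5–6.0 µM) added 4 h after transfection and left overnight. Flow cytometry gated on GFP+ cells of viable morphology, 30000 events per sample; mean EGFP fluorescence read. n = 3, mean ± s.d., t-test.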

[20] = test system: Human immunodeficiency virus 1; assay: Binding affinity to HIV 1 HXB2 G-tract mutant m3'' FL-LTR assessed as effect on LTR G-quadruplex formation by Taq polymerase stop assay; how it was run: as §5
[21] = test system: Human immunodeficiency virus 1; assay: Binding affinity to HIV 1 HXB2 G-tract mutant m1 FL-LTR assessed as effect on LTR G-quadruplex formation by Taq polymerase stop assay; how it was run: as §5
[22] = Cytotoxicity against human TZM-bl cells at 0.1 to 6 uM after 48 hrs; format: cell-based
How it was run: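 TZM-bl cells (2×10^4 per well) grown overnight, then exposed to compound in DMSO carrier at 37°C. Viability read after 48 h with Cell Titer Blue reagent.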

[23] = test system: Human immunodeficiency virus 1; assay: Binding affinity to HIV 1 HXB2 G-tract mutant m6 FL-LTR DNA assessed as formation of LTR-2 G-quadruplex by Taq polymerase stop assay; how it was run: as §5
[24] = test system: Human immunodeficiency virus 1; assay: Binding affinity to HIV 1 HXB2 G-tract mutant m2 FL-LTR assessed as formation of LTR-2 G-quadruplex by Taq polymerase stop assay; how it was run: as §5

## C[n+]1ccccc1-c1c2nc(c(-c3cccc[n+]3C)c3ccc([nH]3)c(-c3cccc[n+]3C)c3ccc([nH]3)c(-c3cccc[n+]3C)c3nc1C=C3)C=C2
[1]
  inhibition: inactive
[2]
  inhibition: inactive
[3]
  inhibition: inactive
[4]
  inhibition: inactive

## C[n+]1ccc(-c2c3nc(c(-c4cc[n+](C)cc4)c4ccc([nH]4)c(-c4cc[n+](C)cc4)c4ccc([nH]4)c(-c4cc[n+](C)cc4)c4nc2C=C4)C=C3)cc1
[5]
  ΔTm: 12.4 °C
[6]
  ΔTm: 43.9 °C
[7]
  ΔTm: 33.4 °C
[8]
  ΔTm: 38 °C
[9]
  ΔTm: 22.9 °C
[10]
  ΔTm: 4.5 °C
[11]
  Activity: Active
[12]
  Activity: inactive

## O=C1c2ccc3c4ccc5c6c(ccc(c7ccc(c2c37)C(=O)N1CCN1CCCCC1)c64)C(=O)N(CCN1CCCCC1)C5=O
[5]
  ΔTm: 13.8 °C
[6]
  ΔTm: 55.8 °C
[7]
  ΔTm: 31.1 °C
[8]
  ΔTm: 16.4 °C
[9]
  ΔTm: 15 °C
[10]
  ΔTm: 8.8 °C

## CN(C)c1ccc(Nc2c3ccc(NC(=O)CCN4CCCC4)cc3nc3cc(NC(=O)CCN4CCCC4)ccc23)cc1
[13]
  Activity: Active
[14]
  Activity: 70%
[15]
  Activity: inactive
[16]
  Activity: inactive
[1]
  inhibition: Dose-dependent effect
[17]
  Activity: inactive
[2]; concentration not given here
  inhibition: 30%
[3]
  inhibition: Active
[5]
  ΔTm: 17.6 °C
[6]
  ΔTm: 54 °C
[7]
  ΔTm: 39.9 °C
[8]
  ΔTm: 42.3 °C
[18]
  Activity: Active
[19]
  inhibition: 50%
[9]
  ΔTm: 12.9 °C
[10]
  ΔTm: 5.6 °C
[20]
  Activity: inactive
[11]
  Activity: Active
[21]
  Activity: inactive
[22]
  Activity: Non-toxic
[23]
  Activity: Active
[24]
  Activity: inactive
[12]
  Activity: inactive
[4]
  inhibition: Active
